# Shown are actives, neighbours in structure and some others; about 1% of the full set was active somewhere.
# Hsp70 act: Hsp70 transcriptional activators, primary screen, cell-based, HeLa, Hsp70 promoter luciferase, luminescence, 10 µM; activation, % at 10 µM; 200,000 compounds, 0.04% hits; HeLa Hsp70 promoter luciferase reporter; scaled: vehicle 0, proteasome-inhibitor control 100%;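 active = activation above the mean across all tested compounds plus 3 SD, cutoff set per campaign, cut at about 5.5% in these data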;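 also: 100% = MG132 at 30 µM as the positive control and 0% = DMSO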
# MT stabilize HCS: microtubule stabilizers in HeLa cells, primary screen, imaging, high-content imaging; HeLa tubulin immunostaining HCS, 24 h; share of cells brighter than vehicle mean+2SD; % tubulin-high responders, % at 10 µM; 200,000 compounds, 0.83% hits; AID 2205, 2009;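 active = plate Z-score above 3 for both tubulin-high and condensed-nucleus cell shares, with cell loss under 80%, at 10 µM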;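 also: anti alpha tubulin signal scored within the nucleus-defined area of each cell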
# TLR9-MyD88 inh: inhibitors of TLR9-MyD88 association in cells, primary screen, cell-based, CHO, BLA complementation, fluorescence. 340,000 compounds, 0.21% hits. Toll-like receptor 9 (Homo sapiens) + Myeloid differentiation primary response protein …. inhibition, % at 4.98 µM. CCF4 FRET ratio;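 active = inhibition above the mean over all tested compounds plus 3 SD, cut at about 21% in these data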;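 also: 0% = DMSO only wells and 100% = clavulanate BLA inhibitor control wells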
# TLR4-MyD88 BLA: inhibitors of TLR4-MyD88 association in cells, primary screen, cell-based, HeLa CL3-4, BLA complementation, FRET ratio. Toll-like receptor 4 (Homo sapiens) + Myeloid differentiation primary response protein …. HeLa CL3-4 TLR4/MyD88 BLA complementation. inhibition, % at 8.4 µM. 200,000 compounds, 0.18% hits. AID 861, 2007; in the data active = inhibition above about 25%;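 also: 0% = vehicle and 100% = reference inhibitor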
# bCat nuc transl: modulators of beta-catenin nuclear translocation, primary screen, imaging, HeLa cells, immunofluorescence, high-content; nuclear translocation activity, % at 5 µM; 190,000 compounds, 0.3% hits; AID 1665, 2009;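 active = nuclear translocation activity above 50% at 5 µM, with a well cell count of 50 or more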;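 also: per-cell ratio of nuclear to cytoplasmic median beta-catenin stain intensity; plate controls were DMSO negative control for no effect and GSK-3 inhibitor IX positive control for full effect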
#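 System: HeLa cells, endogenous beta-catenin; compound dosing: 5 µM primary single dose, 0.1% DMSO, 0.02–20 µM confirmation series; incubation: 24 h compound exposure at 37°C, 5% CO2; signal: beta-catenin immunofluorescence imaging with DAPI; evaluation: % activation, nuclear-to-cytoplasmic median beta-catenin signal ratio per cell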
# NOD2 RIPK2 PPI: NOD2-RIPK2 binding disruptors in cells, primary screen, fluorescence, CHO cells, BLA complementation | Receptor-interacting serine/threonine-protein kinase 2 (Homo sapiens), O43353 | 360,000 compounds, 0.38% hits | CCF4 ratio | inhibition, % at 4.98 µM; in the data active = inhibition above about 21%;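 also: 0% = vehicle only and 100% = reference blocker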
# Target sequence (O43353 whole entry, looked up): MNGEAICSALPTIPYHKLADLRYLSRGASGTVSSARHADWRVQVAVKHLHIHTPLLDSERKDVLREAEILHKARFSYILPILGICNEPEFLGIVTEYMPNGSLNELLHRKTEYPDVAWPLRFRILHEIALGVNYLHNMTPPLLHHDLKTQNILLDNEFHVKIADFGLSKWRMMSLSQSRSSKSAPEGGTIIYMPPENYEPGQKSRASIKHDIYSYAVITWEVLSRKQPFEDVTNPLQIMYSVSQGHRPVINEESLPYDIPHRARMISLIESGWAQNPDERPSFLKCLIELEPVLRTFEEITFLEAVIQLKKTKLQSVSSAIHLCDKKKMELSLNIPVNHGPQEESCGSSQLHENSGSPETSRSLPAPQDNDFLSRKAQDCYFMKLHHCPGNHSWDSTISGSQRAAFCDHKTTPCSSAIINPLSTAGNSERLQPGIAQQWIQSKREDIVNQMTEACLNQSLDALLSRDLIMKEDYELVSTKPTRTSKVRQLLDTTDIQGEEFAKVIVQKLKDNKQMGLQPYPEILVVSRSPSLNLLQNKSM
# An asterisk follows results filed as active; . = no result given.
SMILES,Hsp70 act,MT stabilize HCS,TLR9-MyD88 inh,TLR4-MyD88 BLA,bCat nuc transl,NOD2 RIPK2 PPI
COc1cccc(C2=CC(c3cccs3)n3nnnc3N2)c1 (stereo unspecified),0.2,33.4*,-2.5,-7.1,1.4,8.8
COC(=O)C1=C(C)NC2=C(C(=O)CC(c3cccs3)C2)C1c1ccsc1 (stereo unspecified),-0.5,26.3*,0.3,14.6,-2.8,-2.4
O=C(N/N=C/c1ccsc1)c1cc(-c2ccncc2)nc2ccccc12,-0.3,13.3*,-3.1,7.5,11.3,8.4
O=C(CN(C(=O)CNC(=O)c1cccs1)c1ccc(F)cc1)NC1CCCCC1,.,.,-0.9,.,.,-4.0
O=C(NCc1cccs1)C1CCN(c2ccc(S(=O)(=O)N3CCOCC3)cc2Cl)CC1,-0.2,27.3*,0.4,-1.2,106.1*,2.8
Cc1cc(C(C)C)n2c(nc3ccccc32)c1C#N,-0.2,5.8,.,-16.0,-4.3,.
CNC1(c2nnnn2-c2ccccc2C)CCOC(C)(C)C1 (stereo unspecified),.,.,0.7,.,0.2,-5.0
COC(=O)c1ccccc1NC(=O)Cn1c(-c2nonc2N)nc2ccccc21,0.0,18.5*,-1.3,4.5,26.9,19.1
Cc1c2cnn(CC(=O)NCCCN3CC(C)CC(C)C3)c(=O)c2c(C)n1Cc1ccccc1Cl (stereo unspecified),.,.,5.6,.,.,6.9
CCOc1ccc(NC(=O)c2cc3c(C)nc4ccccc4c3o2)cc1,-0.2,17.0*,4.2,-6.2,126.0*,-0.8
CCN(CC)c1ccc(/C=C(/C#N)c2nc3ccccc3[nH]2)c(OC(C)C)c1,0.2,60.3*,3.4,5.1,.,-6.5
CCCCOc1ccc(C(=O)Oc2cccnc2)cc1,.,.,-3.7,.,.,8.8
CCc1ccc(C(C)(O)C(CN2CCOCC2)c2ccccc2)cc1 (stereo unspecified),.,.,-3.4,.,.,12.6
Cc1cc(Br)cn2c(Cc3cccc(F)c3)c(C3CCCCC3)nc12,.,.,.,.,.,-0.2
COc1ccc(N(C)C(=S)Oc2ccc(C(=O)Nc3ccccc3)cc2)cc1,-0.2,43.6*,.,5.2,-1.6,.
CCc1ccc(NC(=O)C(=O)NCCOc2ccccc2Cl)cc1,0.1,26.0*,-3.2,-11.6,3.2,-0.2
CCCNC(=O)C1(C)CCCN(Cc2ccc(C(=O)OCC)o2)C1 (stereo unspecified),.,.,.,.,.,-24.5
CCCOP(=O)(c1ccc(N(C)C)cc1)C(O)c1ccc(N(C)C)cc1 (stereo unspecified),.,.,1.9,.,.,-1.5
CCOc1cc(S(=O)(=O)N2CC=C(c3ccc(F)cc3)CC2)c(OCC)cc1-n1cnnn1,-0.4,45.3*,-0.9,0.9,0.7,5.0
CC1(C)COC(/C=C/c2cccc([N+](=O)[O-])c2)=N1,0.5,23.6*,-0.8,6.1,7.6,-5.5
COc1ccc2cc(C(=O)N/N=C/c3sc4ccccc4c3O)ccc2c1,-0.1,1.7,18.6,10.2,-2.7,-3.1
Cc1cccc(S(=O)(=O)NC(=O)C2(C)CCN2C(=O)Cc2ccc(-c3ccccc3)cc2)c1 (stereo unspecified),.,.,.,.,.,3.7
Cc1ccc(C)c2nc(Cl)c(C3NC(=O)c4ccccc4N3)cc12 (stereo unspecified),-0.2,15.7*,-5.5,-30.1,13.9,0.8
CC(/C=N/NC(=O)c1cc(-c2ccncc2)nc2ccccc12)=C\c1ccco1,0.4,16.2*,7.9,-1.1,49.0,4.5
Cc1ccc2ccccc2c1NC(=O)CNCc1ccccc1,.,.,8.5,.,.,0.9
SMILES,Hsp70 act,MT stabilize HCS,TLR9-MyD88 inh,TLR4-MyD88 BLA,bCat nuc transl,NOD2 RIPK2 PPI
COCc1cc(C)c2c(N)c(C#N)sc2n1,-0.1,1.0,1.3,-3.4,0.9,-7.1
Cc1ccc(-c2cc(C(=O)N/N=C/c3c(C)nn(-c4ccccc4)c3C)[nH]n2)cc1,1.4,4.2,-1.2,15.5,101.7*,10.3
Cc1cc(=O)oc2cc(OCC(=O)NC3CCCCC3)ccc12,.,.,4.5,.,.,-0.1
O=c1[nH]c(=O)c2[nH]c(=S)n(-c3ccccc3)c2[nH]1,.,.,3.7,.,.,-10.8
Cc1c(C(=O)OC2CCCC2)[nH]c2c1C(=O)CC(c1ccco1)C2 (stereo unspecified),0.2,9.6,6.3,-2.3,131.5*,17.0
Cc1ccc(C)c(C2NC(=O)c3ccccc3N2)c1 (stereo unspecified),.,.,8.5,.,64.4*,9.4
CCOC(=O)c1c(C)nc2sc(C(N)=O)c(N)c2c1-c1ccc(OC)cc1,-0.3,1.4,-2.9,1.2,-5.4,-2.4
CC(=O)N1N=C(c2cccc(Cl)c2)OC1c1cccc([N+](=O)[O-])c1 (stereo unspecified),-0.1,2.9,1.6,0.1,-1.5,-5.6
CCOC(=O)C1(C)CCN1C(=O)c1cc(F)ccc1C (stereo unspecified),.,.,.,.,.,-23.9
Cc1noc(C)c1CSc1nc2ccccc2c(=O)n1-c1ccc(F)cc1F,-0.3,14.8,3.2,5.5,9.2,-5.0
COc1ccc(CC(=O)NCc2cccs2)cc1,-0.1,42.8*,6.0,2.8,53.9*,0.2
Cn1c(=O)c2sccc2n(Cc2cccc(Br)c2)c1=O,.,.,-5.3,.,.,2.5
N=c1c2c(ncn1Cc1ccco1)Oc1c(ccc3ccccc13)C2c1ccccc1 (stereo unspecified),-0.1,12.0*,-0.9,-16.1,7.3,-6.5
Nc1c(C(=O)NCc2ccc(Cl)cc2)sc2nc3c(c(C(F)(F)F)c12)CCC3,0.1,2.4,7.2,11.4,-2.0,-11.1
COc1ccc(C2=CC(c3sccc3C)n3nnnc3N2)cc1 (stereo unspecified),0.4,4.7,-8.6,4.1,-0.1,1.2
CC1(C)COC(c2cc([N+](=O)[O-])ccc2Cl)=N1,0.2,1.3,-9.7,-6.9,-5.5,-7.1
Nc1ccc2c(c1)N1CCN=C1S2,-0.5,2.9,18.4,15.5,0.0,3.9
Cc1ccc(Cc2c(C)nc3nc(SCC(=O)NCc4ccco4)nn3c2C)cc1,0.2,22.0*,4.5,-5.0,155.9*,6.2
C/C(=N\NC(=S)NC1CCCCC1)c1cccc(C(F)(F)F)c1,.,.,0.3,.,2.1,-11.5
CCOC(=O)Cc1c(C)nc2c(-c3ccccc3)c[nH]n2c1=O,-0.1,18.7*,4.0,1.4,-1.1,-6.9
CCOc1ccc(/C=N/NC(=O)c2c(C)n(C)c3ccc(OC)cc23)cc1,0.0,16.6*,-0.1,3.0,1.6,11.4

# Bioassay records: PubChem BioAssay, several laboratories
